Test results as given in ChEMBL document CHEMBL1268810, “'Click' assembly of selective inhibitors for MAO-A” (Bioorg Med Chem Lett, 2010).

Legend:
[1] = Selectivity ratio, ratio of IC50 for MAOB to IC50 for MAOA
[2] = target: T1, Amine oxidase [flavin-containing] A (Homo sapiens, UniProt P21397); experiment: Inhibition of MAOA by spectrofluorimetry
T1 sequence (P21397 whole entry): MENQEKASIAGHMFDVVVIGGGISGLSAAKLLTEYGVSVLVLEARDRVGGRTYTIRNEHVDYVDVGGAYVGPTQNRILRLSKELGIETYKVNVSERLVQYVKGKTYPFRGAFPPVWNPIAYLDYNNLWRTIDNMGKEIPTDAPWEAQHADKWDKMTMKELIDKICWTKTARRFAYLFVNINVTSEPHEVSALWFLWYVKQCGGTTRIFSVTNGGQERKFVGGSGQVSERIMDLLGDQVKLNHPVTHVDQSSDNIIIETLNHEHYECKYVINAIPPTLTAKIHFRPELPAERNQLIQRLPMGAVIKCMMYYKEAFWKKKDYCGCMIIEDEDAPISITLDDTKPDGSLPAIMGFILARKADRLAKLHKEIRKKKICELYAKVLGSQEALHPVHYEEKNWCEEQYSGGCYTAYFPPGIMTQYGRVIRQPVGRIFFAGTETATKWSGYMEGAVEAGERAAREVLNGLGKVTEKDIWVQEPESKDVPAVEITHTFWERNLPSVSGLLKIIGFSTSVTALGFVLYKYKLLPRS
In short: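 Fluorescence-based microplate assay for MAO-A and MAO-B inhibition, following the group's earlier reported method. Click reaction mixtures, made with CuSO4 and sodium ascorbate in t-BuOH/H2O (1:1) over 24 h, were diluted into 96-well plates from 0 to 100 μM. Fluorescence was read at λex 360 nm and λem 460 nm.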

[3] = target: T2, Amine oxidase [flavin-containing] B (Homo sapiens, UniProt P27338); experiment: Inhibition of MAOB by spectrofluorimetry
T2 sequence (P27338 whole entry): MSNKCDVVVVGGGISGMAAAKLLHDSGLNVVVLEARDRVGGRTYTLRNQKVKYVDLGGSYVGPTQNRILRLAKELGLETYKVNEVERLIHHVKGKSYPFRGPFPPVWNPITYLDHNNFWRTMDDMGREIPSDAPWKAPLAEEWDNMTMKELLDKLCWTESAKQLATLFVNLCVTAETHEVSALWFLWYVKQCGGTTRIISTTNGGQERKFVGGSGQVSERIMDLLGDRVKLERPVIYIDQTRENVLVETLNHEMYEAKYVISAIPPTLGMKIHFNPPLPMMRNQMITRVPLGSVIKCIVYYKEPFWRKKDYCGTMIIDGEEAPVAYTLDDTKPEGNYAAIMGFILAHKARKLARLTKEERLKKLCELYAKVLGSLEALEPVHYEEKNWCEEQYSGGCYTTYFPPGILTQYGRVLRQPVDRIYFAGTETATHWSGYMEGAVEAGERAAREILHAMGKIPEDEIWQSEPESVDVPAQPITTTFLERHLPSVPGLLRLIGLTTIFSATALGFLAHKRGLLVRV

Ratio IC50 [1]	IC50 [2] [µM]	IC50 [3] [µM]	SMILES
0.95	50.7	62.1	NCc1cn(-c2cccc(C(=O)O)c2)nn1
140	0.83	116	NCc1cn(-c2ccncc2)nn1
2.89	19.6	56.9	NCc1cn(-c2ccc(C(=O)O)cc2)nn1
526	0.97	511	NCc1cn(-c2ccccc2)nn1
